From paper PMC2633595 (Analytical biochemistry, 2008)
“Also recorded” adds a separate entry of the source. Like-named read-outs stand apart in the source and are kept apart here.

Columns and labels:
GST-Rab7 [1] = target: T1, GST-Rab7 (Canis lupus familiaris, UniProt P18067); assay type: binding, canine; details: for maximal binding Bmax: GST-Rab7, 1 mM MgCl2
Method in brief: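 Canine GST-Rab7 from E. coli, glutathione-purified, loaded at 1 µM onto glutathione beads (4°C, overnight, HPS buffer, 1 mM DTT). 10^4 beads incubated 2 h at 4°C with 0–2 µM BODIPY FL GTP, GDP or GTP-γ-NH in 1 mM EDTA or 1 mM MgCl2. Diluted ≥10-fold and read by flow cytometry. Fluorescein calibration beads gave BODIPY/bead. Bmax and Kd from hyperbolic fit.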

GST-Rab7 [2] = target: T1, GST-Rab7; assay: Kinetic assays; assay type: binding, canine; details: for koff: GST-Rab7, 1 mM EDTA buffer
GST-Rab7 [3] = target: T1, GST-Rab7; assay type: binding, canine; details: competition with 100 nM BODIPY FL GTP, 1 mM EDTA buffer
Method in brief: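 Canine Rab7 GST fusion expressed in BL21(DE3) E. coli and glutathione-affinity purified. 1 µM protein loaded overnight at 4°C onto glutathione Superdex beads in HPS buffer (HEPES pH 7.5, KCl, NaCl, dodecyl maltoside) with 1 mM DTT, then washed. 10^4 beads incubated 2 h at 4°C with 100 nM BODIPY FL GTP plus unlabeled GDP or GTP-γ-S. Read by flow cytometry; fitted EC50 converted to Ki.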

GST-RhoA = GST-RhoA (Homo sapiens, UniProt P61586); assay type: binding; details: for maximal binding Bmax: 1 mM MgCl2; for Bmax / Kd: 1 mM MgCl2 buffer
Method in brief: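 GST-RhoA purified from E. coli. Loaded at 1 µM overnight at 4°C onto glutathione beads in HPS buffer with 1 mM DTT and 1 mM MgCl2, then washed twice. 10^4 beads incubated 2 h at 4°C with 0–2 µM BODIPY FL GTP or GTP-γ-NH in 1 mM MgCl2. Diluted ≥10-fold and read by flow cytometry. Signal calibrated to BODIPY/bead with fluorescein beads. Bmax and Kd from hyperbolic fit.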

Rab7 = details: nucleotide free system ref 11; cited from earlier work
[4] = GST-Rab7, 1 mM EDTA buffer, 2 h at 4°C

T1 sequence (P18067 whole entry): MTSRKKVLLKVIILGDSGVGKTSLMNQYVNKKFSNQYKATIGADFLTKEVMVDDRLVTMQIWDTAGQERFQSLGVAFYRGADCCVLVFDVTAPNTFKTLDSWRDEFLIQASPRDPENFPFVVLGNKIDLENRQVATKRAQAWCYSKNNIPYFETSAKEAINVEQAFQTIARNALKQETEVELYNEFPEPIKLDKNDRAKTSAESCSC
Chain of GST-RhoA (P61586 whole entry): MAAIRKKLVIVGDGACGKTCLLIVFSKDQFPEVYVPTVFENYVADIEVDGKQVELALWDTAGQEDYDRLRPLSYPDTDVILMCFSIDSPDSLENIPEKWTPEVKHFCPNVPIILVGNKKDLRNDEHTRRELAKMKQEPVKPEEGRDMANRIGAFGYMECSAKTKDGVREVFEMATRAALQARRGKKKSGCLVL

Compound	higher affinity of Rab7 for GDP relative to GTP (GST-Rab7 [1]; GST-Rab7) [fold]	Bmax (GST-Rab7 [1]; GST-Rab7, 1 mM EDTA buffer)	Kd (GST-Rab7 [1]; [4]) [nM]	koff (GST-Rab7 [2])	maximal binding Bmax (GST-RhoA)	Bmax (GST-RhoA)	Kd (GST-RhoA) [nM]	maximal binding Bmax (GST-Rab7 [1])	Bmax (GST-Rab7 [1]; GST-Rab7, 1 mM MgCl2 buffer)	Kd (GST-Rab7 [1]; GST-Rab7, 1 mM MgCl2 buffer) [nM]	Ki (GST-Rab7 [3]) [nM]	further results
Nc1nc2c(ncn2[C@@H]2O[C@H](COP(=O)(O)OP(=O)(O)O)[C@@H](O)[C@H]2O)c(=O)[nH]1 [GDP]	3										13 ± 5	slower dissociation rate of GDP (GST-Rab7 [2]; GST-Rab7, relative to GTP): 3 fold
Nc1nc2c(ncn2[C@@H]2O[C@H](COP(=O)(O)OP(=O)(O)OP(O)(O)=S)[C@@H](O)[C@H]2O)c(=O)[nH]1 [GTP-γ-S]											40 ± 10	
BODIPY FL GTP 2’-(or-3’)-O-(N-(2-aminoethyl)urethane		1600 ± 400 10^3 BODIPY/bead	150 ± 62	7.0 ±3.0 × 10^−3 sec^−1	700 × 10^3 fluorophores/bead	700 ± 20 10^3 BODIPY/bead	80 ± 10	650 × 10^3 fluorophores/bead	650 ± 10 10^3 BODIPY/bead	20 ± 5		decrease in affinity in the absence of Mg^2+ (GST-Rab7 [1]; GST-Rab7): 8 fold; maximal binding (GST-Rab7 [1]; GST-Rab7, 1 mM EDTA): 1600 × 10^3 fluorophores/bead; faster dissociation of GTP compared to GDP (GST-Rab7 [2]; GST-Rab7): 3 fold; t1/2 (observed on-rate half-time) (GST-Rab7 [2]; GST-Rab7, 1 mM EDTA, 50-500 nM BODIPY FL GTP): 11.1 ± 0.6 min; dissociation rate faster in the absence of Mg^2+ relative to Mg^2+ present (GST-Rab7 [2]; GST-Rab7, competed by excess unlabeled nucleotide): 7 times; koff Mg^2+ (GST-Rab7 [2]; GST-Rab7, with Mg^2+): 0.0013 s⁻¹
methylanthraniloyl (mant) GTP												Kd (Rab7): 6 nM

The next lines start with results.

higher affinity of Rab7 for GDP relative to GTP (GST-Rab7 [1]; GST-Rab7) [fold]	Bmax (GST-Rab7 [1]; GST-Rab7, 1 mM EDTA buffer)	Kd (GST-Rab7 [1]; [4]) [nM]	koff (GST-Rab7 [2])	maximal binding Bmax (GST-RhoA)	Bmax (GST-RhoA)	Kd (GST-RhoA) [nM]	maximal binding Bmax (GST-Rab7 [1])	Bmax (GST-Rab7 [1]; GST-Rab7, 1 mM MgCl2 buffer)	Kd (GST-Rab7 [1]; GST-Rab7, 1 mM MgCl2 buffer) [nM]	Compound	Ki (GST-Rab7 [3]) [nM]	further results
3	2000 ± 400 10^3 BODIPY/bead	54 ± 15	2.3 ± 1.5 × 10^−3 sec^−1							BODIPY FL GDP 2′-(or-3′)-O-(N-(2-aminoethyl)urethane)		
				710 × 10^3 fluorophores/bead	710 ± 15 10^3 BODIPY/bead	95 ± 10	60 × 10^3 fluorophores/bead	60 ± 5 10^3 BODIPY/bead	70 ± 20	BODIPY FL GTP-γ-NH amide		binding to GST-Rab7 (in words) (GST-Rab7 [1]; GST-Rab7): unique inability; also recorded: marked inability to bind; lower binding affinity relative to BODIPY FL GTP (GST-Rab7 [1]; GST-Rab7, with Mg^2+): 90%
